Measured values: ChEMBL document CHEMBL1833870, “Deconstruction of the α4β2 nicotinic acetylcholine receptor positive allosteric modulator desformylflustrabromine” (J Med Chem, 2011)
Counter-ions that a name gives are not always drawn. The source made the active and inactive calls. No cut-off for these calls is given here.

Experiments:
[1] = biological target: Neuronal acetylcholine receptor subunit alpha-7 (Homo sapiens, UniProt P36544); experiment: Antagonist activity at human alpha7 nAChR expressed in xenopus oocyte assessed as inhibition of acetylcholine-induced current by two-electrode voltage clamp assay; type: functional
In short: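 Xenopus stage IV oocytes were injected with human α7 cRNA (50 nL, 0.2 ng/nL) and kept 24–72 h at 19 °C. Recording was by two-electrode voltage clamp with ND-96 perfusion (pH 7.4) at 20 mL/min. Compound dissolved in ND-96 was co-applied with ACh, and inhibition of the ACh response was read. Concentration–response data were fit by non-linear regression.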

[2] = biological target: T1, Neuronal acetylcholine receptor; alpha4/beta2 (Homo sapiens, UniProt P17787+P43681); experiment: Agonist activity at human alpha4beta2 nACHR expressed in xenopus oocyte assessed as potentiation of acetylcholine-induced current by two electrode voltage clamp assay; type: functional
In short: (§1)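 Human α4 and β2 cRNA injected into stage IV Xenopus oocytes (50 nL total at 0.2 ng/nL, subunit ratio as appropriate), then incubated 24–72 h at 19 °C. Two-electrode voltage clamp in a vertical flow chamber perfused with ND-96 (pH 7.4) at 20 mL/min. Compound in ND-96 was co-applied with ACh, and the enhancement of current was measured. Concentration–response curves were fit by non-linear regression.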

Homo sapiens = organism: Homo sapiens; experiment: Selectivity ratio of IC50 for human alpha7 nAChR to IC50 for human alpha4beta2 nAChR
[3] = biological target: T1, Neuronal acetylcholine receptor; alpha4/beta2; experiment: Agonist activity at human alpha4beta2 nACHR expressed in xenopus oocyte assessed as potentiation of acetylcholine-induced current by two electrode voltage clamp assay relative to acetylcholine; type: functional; in short: as §1

Sequence of Neuronal acetylcholine receptor subunit alpha-7 (P36544 whole entry, the tested form may be a part): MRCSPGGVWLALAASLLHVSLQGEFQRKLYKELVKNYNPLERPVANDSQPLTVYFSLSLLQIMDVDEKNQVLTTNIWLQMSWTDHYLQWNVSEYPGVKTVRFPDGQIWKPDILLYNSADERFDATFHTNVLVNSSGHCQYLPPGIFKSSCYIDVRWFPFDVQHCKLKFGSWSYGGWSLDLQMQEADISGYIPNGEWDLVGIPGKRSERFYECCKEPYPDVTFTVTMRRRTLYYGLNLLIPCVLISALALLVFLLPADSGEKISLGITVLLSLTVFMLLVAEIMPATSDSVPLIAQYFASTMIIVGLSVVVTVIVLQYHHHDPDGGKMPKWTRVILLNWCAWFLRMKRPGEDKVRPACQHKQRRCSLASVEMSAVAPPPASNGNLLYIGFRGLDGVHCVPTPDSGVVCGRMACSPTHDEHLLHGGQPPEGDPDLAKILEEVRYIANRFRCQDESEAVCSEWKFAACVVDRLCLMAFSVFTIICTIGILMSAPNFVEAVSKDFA
T1 sequence (P17787 whole entry, the tested form may be a part): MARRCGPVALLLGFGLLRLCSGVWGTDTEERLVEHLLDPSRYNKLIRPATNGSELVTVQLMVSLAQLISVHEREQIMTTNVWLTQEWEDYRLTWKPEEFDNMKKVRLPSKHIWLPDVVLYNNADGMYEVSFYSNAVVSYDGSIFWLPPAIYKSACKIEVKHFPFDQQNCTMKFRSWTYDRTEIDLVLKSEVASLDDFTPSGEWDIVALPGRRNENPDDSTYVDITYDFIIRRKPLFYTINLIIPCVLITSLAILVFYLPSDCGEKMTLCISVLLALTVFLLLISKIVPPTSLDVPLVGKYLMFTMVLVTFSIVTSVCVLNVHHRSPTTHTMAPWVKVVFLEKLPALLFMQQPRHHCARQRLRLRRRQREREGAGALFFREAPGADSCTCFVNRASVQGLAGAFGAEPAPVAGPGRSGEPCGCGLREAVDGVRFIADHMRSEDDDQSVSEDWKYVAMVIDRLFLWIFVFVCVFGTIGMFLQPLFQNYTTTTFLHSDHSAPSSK
T1 sequence (P43681 whole entry, the tested form may be a part): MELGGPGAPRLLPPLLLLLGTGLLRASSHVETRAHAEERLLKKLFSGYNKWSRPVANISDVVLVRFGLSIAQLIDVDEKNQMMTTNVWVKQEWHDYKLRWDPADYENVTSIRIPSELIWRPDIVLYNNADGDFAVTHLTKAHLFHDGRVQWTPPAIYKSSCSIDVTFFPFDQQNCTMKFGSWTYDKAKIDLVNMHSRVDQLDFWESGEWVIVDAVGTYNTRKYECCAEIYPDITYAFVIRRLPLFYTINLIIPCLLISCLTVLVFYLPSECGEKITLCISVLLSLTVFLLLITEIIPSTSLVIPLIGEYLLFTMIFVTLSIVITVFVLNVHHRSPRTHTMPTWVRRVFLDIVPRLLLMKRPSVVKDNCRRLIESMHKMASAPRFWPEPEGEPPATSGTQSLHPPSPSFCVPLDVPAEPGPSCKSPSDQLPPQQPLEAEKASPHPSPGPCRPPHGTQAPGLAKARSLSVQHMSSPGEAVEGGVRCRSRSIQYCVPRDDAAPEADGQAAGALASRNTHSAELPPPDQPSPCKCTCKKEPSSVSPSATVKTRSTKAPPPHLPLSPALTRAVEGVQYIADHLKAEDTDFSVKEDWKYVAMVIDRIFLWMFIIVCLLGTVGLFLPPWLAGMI

Row | Structure (SMILES) | EC50 [1] [µM] | EC50 ([2]; read-out: EC50) [µM] | EC50 ([2]; read-out: pEC50 (converted)) [µM] | pEC50 [2] | Ratio IC50 (Homo sapiens) | Emax [3] [%]
1 | C=CC(C)(C)c1[nH]c2cc(Br)ccc2c1CCNC [DESFORMYLFLUSTRABROMINE HYDROCHLORIDE] | 1.86 | 0.32 | 0.331 | – | – | –
2 | CNCCc1c(C(C)C)[nH]c2ccccc12 | – | – | – | inactive | – | –
3 | CNCCc1c(C(C)(C)C)[nH]c2ccccc12 | 4.79 | – | 3.98 | – | – | –
4 | C=CCc1[nH]c2cc(Br)ccc2c1CCNC | 29.5 | – | – | inactive | – | –
5 | CCC(C)(C)c1[nH]c2cc(Br)ccc2c1CCNC | 25.7 | 0.1 | 0.138 | – | 190 | 290
6 | CCC(C)c1[nH]c2ccccc2c1CCNC (racemic) | 9.77 | – | – | inactive | – | –
7 | C=CC(C)(C)c1[nH]c2cc(Br)ccc2c1CCN | 5.75 | – | 0.513 | – | – | –
8 | CNCCc1c[nH]c2cc(Br)ccc12 | 11 | – | – | inactive | – | –
9 | CCCc1[nH]c2ccccc2c1CCNC | 44.7 | – | – | inactive | – | –
10 | C=CC(C)(C)c1[nH]c2ccccc2c1CCNC | 7.76 | 6.77 | 7.24 | – | – | 250
11 | CCC(C)(C)c1[nH]c2ccccc2c1CCNC | 20.4 | 1.22 | 3.02 | – | – | 260
12 | CCCc1[nH]c2cc(Br)ccc2c1CCNC | 20.9 | – | – | inactive | – | –
